Our source for the inhibition and IC50 values is ChEMBL document CHEMBL3352121, “Modulation of Activity Profiles for Largazole-Based HDAC Inhibitors through Alteration of Prodrug Properties” (ACS Med Chem Lett, 2014).

In experiment [1] the target is T1, Protein deacetylase HDAC6 (Homo sapiens) (UniProt Q9UBN7).
T1 sequence (whole entry): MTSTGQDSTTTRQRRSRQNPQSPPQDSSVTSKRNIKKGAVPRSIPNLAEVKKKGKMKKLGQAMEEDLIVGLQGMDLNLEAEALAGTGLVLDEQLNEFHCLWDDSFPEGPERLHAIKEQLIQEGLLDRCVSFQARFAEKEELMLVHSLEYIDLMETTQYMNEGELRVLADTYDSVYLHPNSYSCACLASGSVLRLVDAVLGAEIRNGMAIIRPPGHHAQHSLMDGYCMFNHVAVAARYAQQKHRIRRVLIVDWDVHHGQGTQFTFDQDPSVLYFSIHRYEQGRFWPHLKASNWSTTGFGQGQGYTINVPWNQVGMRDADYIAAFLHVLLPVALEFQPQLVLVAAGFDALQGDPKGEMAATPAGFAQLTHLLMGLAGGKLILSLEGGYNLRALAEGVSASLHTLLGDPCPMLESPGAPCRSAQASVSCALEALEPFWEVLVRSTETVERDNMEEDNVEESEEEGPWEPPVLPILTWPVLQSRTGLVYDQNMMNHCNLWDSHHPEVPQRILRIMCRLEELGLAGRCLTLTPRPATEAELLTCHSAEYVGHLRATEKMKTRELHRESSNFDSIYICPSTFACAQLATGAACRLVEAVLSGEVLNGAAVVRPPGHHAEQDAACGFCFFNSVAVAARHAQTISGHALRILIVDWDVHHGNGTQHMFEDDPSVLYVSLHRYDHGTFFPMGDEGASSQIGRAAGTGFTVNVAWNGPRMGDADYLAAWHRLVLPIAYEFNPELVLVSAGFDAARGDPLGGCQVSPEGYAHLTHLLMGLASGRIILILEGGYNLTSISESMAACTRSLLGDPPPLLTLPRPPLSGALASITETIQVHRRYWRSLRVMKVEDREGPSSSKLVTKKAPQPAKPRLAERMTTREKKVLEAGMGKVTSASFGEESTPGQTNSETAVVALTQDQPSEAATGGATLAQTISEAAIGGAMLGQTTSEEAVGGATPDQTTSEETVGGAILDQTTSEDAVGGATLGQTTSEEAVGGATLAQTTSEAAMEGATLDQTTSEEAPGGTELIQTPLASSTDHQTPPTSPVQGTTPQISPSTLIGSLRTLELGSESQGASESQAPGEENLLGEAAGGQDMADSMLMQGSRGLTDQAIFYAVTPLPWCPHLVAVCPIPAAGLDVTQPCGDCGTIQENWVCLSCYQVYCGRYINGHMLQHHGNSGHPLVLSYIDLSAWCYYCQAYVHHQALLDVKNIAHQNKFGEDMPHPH
As to conditions: 1 uM.

A further experiment deals with Histone deacetylase 5 (Homo sapiens, UniProt Q9UQL6). The experiment is described as follows: Inhibition of HDAC5 (unknown origin) at 1 uM incubated for 30 mins in presence of BSA and DTT by fluorescence assay. The method in brief: (§1)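 Purified HDAC isoforms were tested up to a maximum of 1 μM. IC50 values are averages of duplicate experiments. Disulfide compounds were pretreated with DTT to reduce the disulfide bond.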

The target of another experiment is Histone deacetylase 9 (Homo sapiens, UniProt Q9UKV0). Description: Inhibition of HDAC9 (unknown origin) at 1 uM incubated for 30 mins in presence of BSA and DTT by fluorescence assay. The method in brief:
as §1

The target in the next experiment is Histone deacetylase 1 (Homo sapiens, UniProt Q13547). The experiment is described as follows: Inhibition of HDAC1 (unknown origin) incubated for 30 mins in presence of BSA and DTT by fluorescence assay.
For experiment [2], the target named is T2, Polyamine deacetylase HDAC10 (Homo sapiens, UniProt Q969S8).
T2 sequence (Q969S8 whole entry): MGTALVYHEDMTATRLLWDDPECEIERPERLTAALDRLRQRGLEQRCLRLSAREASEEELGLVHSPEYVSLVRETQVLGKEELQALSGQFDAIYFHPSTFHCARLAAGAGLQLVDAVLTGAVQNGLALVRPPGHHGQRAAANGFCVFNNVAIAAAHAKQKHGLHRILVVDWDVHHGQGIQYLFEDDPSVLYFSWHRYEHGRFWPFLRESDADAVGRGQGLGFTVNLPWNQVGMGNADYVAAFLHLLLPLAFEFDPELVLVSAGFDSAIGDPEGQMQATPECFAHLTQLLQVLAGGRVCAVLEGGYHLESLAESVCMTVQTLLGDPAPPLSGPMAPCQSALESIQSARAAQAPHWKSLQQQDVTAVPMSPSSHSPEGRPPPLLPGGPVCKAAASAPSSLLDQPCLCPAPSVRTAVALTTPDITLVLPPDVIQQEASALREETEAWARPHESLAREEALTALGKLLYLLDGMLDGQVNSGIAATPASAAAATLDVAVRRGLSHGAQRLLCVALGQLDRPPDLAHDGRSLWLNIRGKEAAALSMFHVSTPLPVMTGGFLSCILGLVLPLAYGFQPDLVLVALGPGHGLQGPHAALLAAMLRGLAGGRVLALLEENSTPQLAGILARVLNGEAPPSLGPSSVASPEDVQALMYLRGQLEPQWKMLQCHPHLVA
The experiment is described as follows: Inhibition of HDAC10 (unknown origin) incubated for 30 mins in presence of BSA and DTT by fluorescence assay. The method in brief:
as §1

Experiment [3] has as its target T3, Histone deacetylase 8 (Homo sapiens) (UniProt Q9BY41).
T3 sequence (whole entry): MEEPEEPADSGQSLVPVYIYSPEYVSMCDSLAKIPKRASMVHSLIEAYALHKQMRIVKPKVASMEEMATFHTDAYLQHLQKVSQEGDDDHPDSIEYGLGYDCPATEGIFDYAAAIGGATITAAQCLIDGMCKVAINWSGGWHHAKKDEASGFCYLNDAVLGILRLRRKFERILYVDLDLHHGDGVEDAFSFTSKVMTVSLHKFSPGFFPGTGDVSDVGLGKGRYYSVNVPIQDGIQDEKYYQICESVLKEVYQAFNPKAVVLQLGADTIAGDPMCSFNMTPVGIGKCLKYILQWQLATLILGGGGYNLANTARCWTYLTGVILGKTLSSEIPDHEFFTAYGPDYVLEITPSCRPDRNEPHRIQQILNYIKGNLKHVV
Description: Inhibition of HDAC8 (unknown origin) at 1 uM incubated for 30 mins in presence of BSA and DTT by fluorescence assay. In short, it runs like this: as §1

Experiment [4] addresses T4, Histone deacetylase 7 (Homo sapiens) (UniProt Q8WUI4).
T4 sequence (whole entry): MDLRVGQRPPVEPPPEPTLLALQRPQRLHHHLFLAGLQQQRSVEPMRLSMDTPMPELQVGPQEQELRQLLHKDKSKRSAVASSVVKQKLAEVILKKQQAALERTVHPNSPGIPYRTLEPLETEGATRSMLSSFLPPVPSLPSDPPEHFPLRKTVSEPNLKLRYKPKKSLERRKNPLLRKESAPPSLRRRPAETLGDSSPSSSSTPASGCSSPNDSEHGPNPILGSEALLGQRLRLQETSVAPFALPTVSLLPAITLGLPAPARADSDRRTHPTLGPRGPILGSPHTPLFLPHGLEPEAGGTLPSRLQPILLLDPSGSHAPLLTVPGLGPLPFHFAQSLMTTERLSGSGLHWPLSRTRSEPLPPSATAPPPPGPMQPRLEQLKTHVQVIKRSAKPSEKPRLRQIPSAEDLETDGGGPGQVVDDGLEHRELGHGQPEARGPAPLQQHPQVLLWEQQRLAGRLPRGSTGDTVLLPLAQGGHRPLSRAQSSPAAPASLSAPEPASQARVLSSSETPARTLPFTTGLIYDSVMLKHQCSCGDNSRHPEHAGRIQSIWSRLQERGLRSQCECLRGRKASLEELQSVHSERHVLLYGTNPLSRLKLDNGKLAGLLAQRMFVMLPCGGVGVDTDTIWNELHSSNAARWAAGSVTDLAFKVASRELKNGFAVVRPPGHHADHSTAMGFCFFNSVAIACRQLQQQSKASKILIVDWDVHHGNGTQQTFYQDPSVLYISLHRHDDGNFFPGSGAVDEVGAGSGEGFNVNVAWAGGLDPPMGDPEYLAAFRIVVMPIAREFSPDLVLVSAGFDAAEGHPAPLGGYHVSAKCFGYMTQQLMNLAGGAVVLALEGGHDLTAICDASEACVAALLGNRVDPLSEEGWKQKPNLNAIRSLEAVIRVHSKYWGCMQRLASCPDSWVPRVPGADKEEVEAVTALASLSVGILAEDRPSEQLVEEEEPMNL
The experiment is described as follows: Inhibition of HDAC7 (unknown origin) at 1 uM incubated for 30 mins in presence of BSA and DTT by fluorescence assay. In short, it runs like this: as §1

pIC50: −log10 of the molar value.

Chain of Histone deacetylase 1 (Q13547 whole entry): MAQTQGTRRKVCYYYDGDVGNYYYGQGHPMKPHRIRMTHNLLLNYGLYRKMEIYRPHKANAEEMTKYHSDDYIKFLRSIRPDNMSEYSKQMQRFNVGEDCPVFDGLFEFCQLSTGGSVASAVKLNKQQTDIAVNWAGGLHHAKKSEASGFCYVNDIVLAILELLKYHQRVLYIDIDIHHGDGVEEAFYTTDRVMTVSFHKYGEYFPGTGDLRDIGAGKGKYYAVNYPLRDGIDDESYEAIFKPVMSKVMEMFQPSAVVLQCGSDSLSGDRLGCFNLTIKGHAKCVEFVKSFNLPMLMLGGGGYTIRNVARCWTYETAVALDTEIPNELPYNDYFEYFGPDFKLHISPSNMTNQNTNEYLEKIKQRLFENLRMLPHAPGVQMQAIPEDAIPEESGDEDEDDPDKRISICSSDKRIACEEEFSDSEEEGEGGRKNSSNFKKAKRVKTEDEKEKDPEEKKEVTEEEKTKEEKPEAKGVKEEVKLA
Chain of Histone deacetylase 9 (Q9UKV0 whole entry): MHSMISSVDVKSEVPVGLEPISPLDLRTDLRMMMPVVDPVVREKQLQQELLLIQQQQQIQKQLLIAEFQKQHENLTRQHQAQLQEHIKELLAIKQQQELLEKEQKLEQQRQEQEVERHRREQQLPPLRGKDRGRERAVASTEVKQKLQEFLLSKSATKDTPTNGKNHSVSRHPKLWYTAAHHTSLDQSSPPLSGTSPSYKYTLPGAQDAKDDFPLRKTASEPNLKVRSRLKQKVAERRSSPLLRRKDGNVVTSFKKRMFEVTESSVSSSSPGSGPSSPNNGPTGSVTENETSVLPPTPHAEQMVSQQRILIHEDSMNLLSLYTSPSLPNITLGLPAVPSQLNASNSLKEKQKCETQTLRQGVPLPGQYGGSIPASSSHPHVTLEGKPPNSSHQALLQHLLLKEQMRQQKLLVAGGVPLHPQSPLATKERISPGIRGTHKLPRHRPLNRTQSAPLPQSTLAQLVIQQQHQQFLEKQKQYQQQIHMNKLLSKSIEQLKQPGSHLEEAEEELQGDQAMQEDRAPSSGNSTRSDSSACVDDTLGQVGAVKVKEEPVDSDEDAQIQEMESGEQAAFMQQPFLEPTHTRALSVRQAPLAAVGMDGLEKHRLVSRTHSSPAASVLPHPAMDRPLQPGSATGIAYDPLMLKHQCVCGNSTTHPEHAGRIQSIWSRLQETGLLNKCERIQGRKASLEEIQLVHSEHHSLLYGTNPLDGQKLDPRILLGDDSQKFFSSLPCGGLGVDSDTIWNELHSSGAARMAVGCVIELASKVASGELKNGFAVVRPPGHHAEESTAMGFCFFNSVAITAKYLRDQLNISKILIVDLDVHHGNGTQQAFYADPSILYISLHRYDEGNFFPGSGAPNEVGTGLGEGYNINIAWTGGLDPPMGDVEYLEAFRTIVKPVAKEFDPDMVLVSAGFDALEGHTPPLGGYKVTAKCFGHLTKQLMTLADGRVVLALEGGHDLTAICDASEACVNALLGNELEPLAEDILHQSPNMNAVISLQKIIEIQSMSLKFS
Chain of Histone deacetylase 5 (Q9UQL6 whole entry, canonical isoform): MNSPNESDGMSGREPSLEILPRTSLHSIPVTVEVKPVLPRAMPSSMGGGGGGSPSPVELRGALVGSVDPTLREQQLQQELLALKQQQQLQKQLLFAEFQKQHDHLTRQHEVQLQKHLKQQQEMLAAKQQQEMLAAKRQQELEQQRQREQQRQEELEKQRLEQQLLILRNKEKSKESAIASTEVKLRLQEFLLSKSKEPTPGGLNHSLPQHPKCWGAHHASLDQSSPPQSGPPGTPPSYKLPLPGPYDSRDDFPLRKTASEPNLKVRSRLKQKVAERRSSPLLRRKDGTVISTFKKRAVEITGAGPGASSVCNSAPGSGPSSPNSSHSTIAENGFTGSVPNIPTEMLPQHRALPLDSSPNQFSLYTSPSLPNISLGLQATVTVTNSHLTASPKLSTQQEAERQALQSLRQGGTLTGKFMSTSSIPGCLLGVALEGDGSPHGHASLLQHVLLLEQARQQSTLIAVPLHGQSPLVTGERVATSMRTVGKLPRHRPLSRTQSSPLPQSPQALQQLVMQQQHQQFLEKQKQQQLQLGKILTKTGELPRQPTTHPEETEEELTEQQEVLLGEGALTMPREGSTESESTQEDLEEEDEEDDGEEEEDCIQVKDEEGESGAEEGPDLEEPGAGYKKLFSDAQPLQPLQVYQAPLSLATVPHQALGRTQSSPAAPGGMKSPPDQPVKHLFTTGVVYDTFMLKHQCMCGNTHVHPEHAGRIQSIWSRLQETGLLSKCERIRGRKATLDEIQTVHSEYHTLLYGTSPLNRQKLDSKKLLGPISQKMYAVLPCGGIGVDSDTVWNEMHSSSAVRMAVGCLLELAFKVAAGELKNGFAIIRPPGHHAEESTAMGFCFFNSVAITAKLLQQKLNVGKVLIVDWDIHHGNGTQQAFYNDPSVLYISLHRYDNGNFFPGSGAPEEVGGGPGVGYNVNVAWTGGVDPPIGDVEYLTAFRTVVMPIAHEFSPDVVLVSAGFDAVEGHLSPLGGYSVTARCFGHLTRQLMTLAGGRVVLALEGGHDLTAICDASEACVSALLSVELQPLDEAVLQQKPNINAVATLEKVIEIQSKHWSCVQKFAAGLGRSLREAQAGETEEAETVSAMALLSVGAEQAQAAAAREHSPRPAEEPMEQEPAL

As for `C/C=C1\NC(=O)[C@H]2CSSCC/C=C/[C@H](CC(=O)N[C@H](C(C)C)C(=O)N2)OC(=O)[C@H](C(C)C)NC1=O` [ROMIDEPSIN], the inhibition in experiment [1] is 45%; on Histone deacetylase 5, 22%; at Histone deacetylase 9, 45%; in experiment [3], 36%; in experiment [4] it was 34%. Also, the pIC50 on Histone deacetylase 1 is 9.10; in experiment [2], 9.05.
